Measurements: ChEMBL document CHEMBL1165943, “Design and synthesis of new anticancer pyrimidines with multiple-kinase inhibitory effect” (Bioorg Med Chem, 2010)

Assays:
DU-145 = experiment: Cytotoxicity against human DU145 cells assessed as cell growth at 10 uM after 48 hrs by sulforhodamine B assay; format: functional; conditions: DU-145, 48 h, read-out: Activity
MDA-MB-435 = experiment: Cytotoxicity against human MDA-MB-435 cells assessed as cell growth at 10 uM; format: functional; conditions: read-out: Activity
Method in brief: (§1)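 Single-dose screen at 10 μM across the 60-cell-line panel. Cells grown in RPMI 1640 with 5% FBS and 2 mM L-glutamine, seeded at 5,000–40,000 cells/well according to doubling time, and treated 24 h later. Exposure lasted 48 h at 37 °C, 5% CO₂. Adherent cells were fixed with cold TCA, suspension cells were fixed settled, and both were stained with SRB and read at 515 nm. Growth % was recorded, with inhibition % = 100 − growth %.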

NCI/ADR-RES = experiment: Cytotoxicity against human NCI/ADR-RES cells assessed as cell growth at 10 uM; format: functional; conditions: Homo sapiens, NCI/ADR-RES; read-out: Activity; method in brief: as §1
SR = experiment: Cytotoxicity against human SR cells assessed as cell growth at 10 uM; format: functional; conditions: Homo sapiens, SR; read-out: Activity; method in brief: as §1
SW-620 = experiment: Cytotoxicity against human SW620 cells assessed as cell growth at 10 uM; format: functional; conditions: Homo sapiens, SW-620; read-out: Activity; method in brief: as §1
SK-MEL-5 = experiment: Cytotoxicity against human SK-MEL-5 cells assessed as cell growth at 0.001 uM after 48 hrs by sulforhodamine B assay; format: functional; conditions: SK-MEL-5, 48 h, read-out: Activity
UACC-62 [1] = experiment: Cytotoxicity against human UACC62 cells assessed as cell growth at 0.01 uM after 48 hrs by sulforhodamine B assay; format: functional; conditions: UACC-62, 48 h, read-out: Activity
HOP-62 [2] = experiment: Cytotoxicity against human HOP62 cells assessed as cell growth at 10 uM; format: functional; conditions: Homo sapiens, HOP-62; read-out: Activity
Method in brief: (§2)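 Single-concentration screen at 10 μM across the 60-cell-line panel (nine tissue types); growth percentage recorded per cell line, with inhibition taken as 100 minus growth percentage.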

HOP-62 [3] = experiment: Cytotoxicity against human HOP62 cells assessed as cell growth at 10 uM after 48 hrs by sulforhodamine B assay; format: functional; conditions: HOP-62, 48 h, read-out: Activity
[4] = Cytotoxicity against human […] cells assessed as cell growth at 10 uM; format: functional; conditions: Homo sapiens, RPMI8266; read-out: Activity; method in brief: as §1
NCI-H23 = experiment: Cytotoxicity against human NCI-H23 cells assessed as cell growth at 0.001 uM after 48 hrs by sulforhodamine B assay; format: functional; conditions: NCI-H23, 48 h, read-out: Activity
CCRF-CEM = experiment: Cytotoxicity against human CCRF-CEM cells assessed as cell growth at 10 uM; format: functional; conditions: Homo sapiens, CCRF-CEM; read-out: Activity; method in brief: as §2
M14 = experiment: Cytotoxicity against human M14 cells assessed as cell growth at 10 uM; format: functional; conditions: Homo sapiens, M14; read-out: Activity; method in brief: as §1
SNB-19 = experiment: Cytotoxicity against human SNB19 cells assessed as cell growth at 10 uM; format: functional; conditions: read-out: Activity; method in brief: as §1
SK-MEL-28 = experiment: Cytotoxicity against human SK-MEL-28 cells assessed as cell growth at 10 uM; format: functional; conditions: Homo sapiens, SK-MEL-28; read-out: Activity; method in brief: as §1
SN12C = experiment: Cytotoxicity against human SN12C cells assessed as cell growth at 10 uM; format: functional; conditions: Homo sapiens, SN12C; read-out: Activity; method in brief: as §1
[5] = Cytotoxicity against human Hs 578T cells assessed as cell growth at 10 uM; format: functional; conditions: read-out: Activity; method in brief: as §2
A549 [6] = experiment: Cytotoxicity against human A549 cells assessed as cell growth at 100 nM after 48 hrs by sulforhodamine B assay; format: functional; conditions: A549, 48 h, read-out: Activity
Method in brief: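 Cells grown in RPMI 1640 with 5% FBS and 2 mM L-glutamine, seeded at 5,000–40,000 cells/well by doubling time. Time-zero plates TCA-fixed after 24 h. Five concentrations (10-fold or half-log dilutions from DMSO stock) added; 48 h at 37 °C, 5% CO2. Cold TCA fixation (final 10%, 60 min, 4 °C), 0.4% SRB stain, dye solubilized in 10 mM trizma base, A515.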

MDA-MB-468 = experiment: Cytotoxicity against human MDA-MB-468 cells assessed as cell growth at 100 nM after 48 hrs by sulforhodamine B assay; format: functional; conditions: MDA-MB-468, 48 h, read-out: Activity
IGROV-1 [7] = experiment: Cytotoxicity against human IGROV1 cells assessed as cell growth at 10 uM; format: functional; conditions: Homo sapiens, IGROV-1; read-out: Activity; method in brief: as §1
T47D [8] = experiment: Cytotoxicity against human T47D cells assessed as cell growth at 10 uM; format: functional; conditions: Homo sapiens, T47D; read-out: Activity; method in brief: as §1
SNB-75 = experiment: Cytotoxicity against human SNB75 cells assessed as cell growth at 10 uM; format: functional; conditions: Homo sapiens, SNB-75; read-out: Activity; method in brief: as §1
T47D [9] = experiment: Growth inhibition of human T47D cells after 48 hrs by sulforhodamine B assay; format: functional, cell-based
Method in brief: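 Cells grown in RPMI 1640 with 5% FBS and 2 mM L-glutamine, seeded at 5,000–40,000 cells/well according to doubling time. After 24 h, time-zero plates are TCA-fixed. Five concentrations (10-fold or ½log dilutions, DMSO stocks) are applied for 48 h at 37 °C, 5% CO₂. Cells are TCA-fixed, SRB-stained and read at 515 nm. IC₅₀ is taken from [(Ti−Tz)/(C−Tz)]×100 = 50.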

RXF 393 = experiment: Cytotoxicity against human RXF393 cells assessed as cell growth at 10 uM; format: functional; conditions: Homo sapiens, RXF 393; read-out: Activity; method in brief: as §1
MDA-MB-231 = experiment: Cytotoxicity against human MDA-MB-231 cells assessed as cell growth at 10 uM; format: functional; conditions: Homo sapiens, MDA-MB-231; read-out: Activity; method in brief: as §1
HOP-92 = experiment: Cytotoxicity against human HOP92 cells assessed as cell growth at 10 uM; format: functional; conditions: Homo sapiens, HOP-92; read-out: Activity; method in brief: as §2
HT-29 = experiment: Cytotoxicity against human HT-29 cells assessed as cell growth at 10 uM; format: functional; conditions: Homo sapiens, HT-29; read-out: Activity; method in brief: as §2
UACC-62 [10] = experiment: Cytotoxicity against human UACC62 cells assessed as cell growth at 10 uM; format: functional; conditions: Homo sapiens, UACC-62; read-out: Activity; method in brief: as §1
MCF7 = experiment: Cytotoxicity against human MCF7 cells assessed as cell growth at 10 uM; format: functional; conditions: Homo sapiens, MCF7; read-out: Activity; method in brief: as §1
IGROV-1 [11] = experiment: Cytotoxicity against human IGROV1 cells assessed as cell growth at 0.01 uM after 48 hrs by sulforhodamine B assay; format: functional; conditions: IGROV-1, 48 h, read-out: Activity
SK-MEL-2 = experiment: Cytotoxicity against human SK-MEL-2 cells assessed as cell growth at 10 uM; format: functional; conditions: Homo sapiens, SK-MEL-2; read-out: Activity; method in brief: as §1
COLO 205 = experiment: Cytotoxicity against human COLO205 cells assessed as cell growth at 10 uM; format: functional; conditions: Homo sapiens, COLO 205; read-out: Activity; method in brief: as §2
A549 [12] = experiment: Cytotoxicity against human A549 cells assessed as cell growth at 10 uM; format: functional; conditions: Homo sapiens, A549; read-out: Activity; method in brief: as §2

Row | Compound | growth at 10 µM (DU-145) | growth at 10 µM (MDA-MB-435) | growth at 10 µM (NCI/ADR-RES) | growth at 10 µM (SR) | growth at 10 µM (SW-620) | growth at 0.001 µM (SK-MEL-5) | growth at 0.01 µM (UACC-62 [1]) | growth at 10 µM (HOP-62 [2]) | growth at 10 µM (HOP-62 [3]) | growth at 10 µM [4] | growth at 0.001 µM (NCI-H23) | growth at 10 µM (CCRF-CEM) | growth at 10 µM (M14) | growth at 10 µM (SNB-19) | growth at 10 µM (SK-MEL-28) | growth at 10 µM (SN12C) | growth at 10 µM [5] | growth at 0.1 µM (A549 [6]) | growth at 0.1 µM (MDA-MB-468) | growth at 10 µM (IGROV-1 [7]) | further results
1 | CC(=O)Nc1cccc(-c2ccc(-c3ccnc(NC(=O)Nc4cc(C(F)(F)F)cc(C(F)(F)F)c4)n3)cn2)c1.Cl | -93% | 73.9% | 45.5% | 68% | 85.2% | 96% | 92% | -3.2% | -36% | 38.1% | 91% | 43.3% | 46.5% | 50.5% | -37.6% | 68% | 120% | 58% | 47% | 76% | growth at 10 µM (T47D [8]): -11.3%; growth at 10 µM (SNB-75): 87.2%; GI50 (T47D [9]): 0.619 µM; IC50 (T47D [9]): 0.619 µM; LC50 (lethal concentration, 50% net cell kill) (T47D [9]): > 100 µM; TGI (T47D [9]): 8.43 µM; growth at 10 µM (RXF 393): 121%; growth at 10 µM (MDA-MB-231): 65.5%; growth at 10 µM (HOP-92): 72.4%; growth at 10 µM (HT-29): 9.2%; growth at 10 µM (UACC-62 [10]): 46.6%; growth at 10 µM (MCF7): 7.95%; growth at 0.01 µM (IGROV-1 [11]): 95%; growth at 10 µM (SK-MEL-2): 62.1%; growth at 10 µM (COLO 205): 53.5%
2 | CC(=O)c1ccccc1-c1ccc(-c2ccnc(NC(=O)Nc3cc(N4CCOCC4)cc(C(F)(F)F)c3)n2)cn1 | 59% | 82.8% | 58.1% | 86.2% | 90.5% | 99% | 94% | 7.86% | 19% | 79.7% | 98% | 80.7% | 8.07% | 71.7% | -74.8% | 52.3% | 60.8% | 92% | 103% | 70.8% | growth at 10 µM (A549 [12]): 68%; growth at 10 µM (T47D [8]): 79.8%; growth at 10 µM (SNB-75): 8.55%; GI50 (T47D [9]): > 100 µM; IC50 (T47D [9]): > 100 µM; LC50 (lethal concentration, 50% net cell kill) (T47D [9]): > 100 µM; TGI (T47D [9]): > 100 µM; growth at 10 µM (RXF 393): -19.6%; growth at 10 µM (MDA-MB-231): 30.1%; growth at 10 µM (HT-29): 33.1%; growth at 10 µM (UACC-62 [10]): 76%; growth at 10 µM (MCF7): 75%; growth at 0.01 µM (IGROV-1 [11]): 96%; growth at 10 µM (SK-MEL-2): 60.8%; growth at 10 µM (COLO 205): 85.7%
